From ChEMBL document CHEMBL1629704, “Inhibition of dengue virus by an ester prodrug of an adenosine analog” (Antimicrob Agents Chemother, 2010)

Assays:
dengue virus type 2 [1] = test: Antiviral activity against Dengue virus 2 NGC infected in human A549 cells after 2 days by CFI assay in presence of 2 mg/ml alpha-1-acid glycoprotein; assay type: functional, organism-based; details: A549, 48 h
Summary of the method: (§1)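 Modified CFI: A549 cells infected with DENV-2 New Guinea C (MOI 0.3) for 1 h without compound. Inoculum then replaced with medium containing compound dilutions plus the stated HSA and/or AGP. On day 2, cells methanol-fixed and intracellular E protein detected by ELISA (4G2 primary, HRP anti-mouse secondary); EC50 derived.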

dengue virus type 2 [2] = test: Antiviral activity against Dengue virus 2 NGC infected in human A549 cells by CFI assay; assay type: functional, organism-based
Summary of the method: (§2)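 CFI assay: A549 cells seeded 2 × 10^4/well, infected next day (MOI 0.3 for DENV-2) with compound-virus mixture for 1 h, then refed with compound-containing medium. On day 2 cells were methanol-fixed at 4°C and intracellular E protein detected by ELISA (4G2 primary, HRP anti-mouse secondary). EC50 is the average of two independent experiments.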

[3] = Oral bioavailability in Wistar rat at 24.8 mg/kg by LC-MS-MS analysis; assay type: ADME, organism-based; details: in vivo
Summary of the method: (§3)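 Female Wistar rats, fasted overnight until 4 h post-dose, given 24.8 mg/kg orally in pH 3.5 HCl/citrate solution. Serial blood sampling from groups of three, 0.17–48 h. Plasma quantified by LC-MS-MS (LLOQ 9.2 ng/ml). Noncompartmental fit of mean profile; bioavailability from dose-corrected AUC ratio versus i.v.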

A549 [4] = test: Cytotoxicity against human A549 cells up to 12.5 uM after 48 hrs by MTT assay; assay type: functional, cell-based
dengue virus type 2 [5] = test: Antiviral activity against Dengue virus 2 NGC infected in human A549 cells after 2 days by CFI assay in presence of 40 mg/ml human serum albumin; assay type: functional, organism-based; details: A549, 48 h; summary of the method: as §1
[6] = Clearance in Wistar rat at 5.9 mg/kg, iv by LC-MS-MS analysis; assay type: ADME, organism-based; set-up: dose 5.9 mg/kg, route intravenous; details: in vivo
Summary of the method: (§4)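 Female Wistar rats given 5.9 mg/kg i.v. in pH 3.5 HCl/citrate formulation. Serial blood from groups of three rats, 0.17–48 h. Heparinized plasma extracted with acetonitrile-methanol-acetic acid, LC-MS-MS quantification (LLOQ 9.2 ng/ml); noncompartmental analysis of mean profile.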

dengue virus type 4 = test: Antiviral activity against Dengue virus 4 MY22713 infected in human A549 cells by CFI assay; assay type: functional, organism-based; summary of the method: as §2
[7] = Volume of distribution in CD-1 mouse at 5 mg/kg, iv by LC-MS-MS analysis; assay type: ADME, organism-based; set-up: dose 5 mg/kg, route intravenous; details: in vivo
Summary of the method: (§5)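 Female CD-1 mice, single i.v. injection of 5 mg/kg (1 mg/ml) in pH 3.5 HCl/citrate formulation. Blood from three animals at 0.02–24 h; heparinized plasma extracted and quantified by LC-MS-MS (LLOQ 9.2 ng/ml). Noncompartmental analysis of the mean concentration-time profile.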

Rattus norvegicus = test: AUC (0 to infinity) in Wistar rat at 24.8 mg/kg, po by LC-MS-MS analysis; assay type: ADME, organism-based, Plasma; set-up: time infinity, dose 24.8 mg/kg, route oral; details: in vivo; summary of the method: as §3
dengue virus type 2 [8] = test: Antiviral activity against Dengue virus 2 MY10340 infected in human A549 cells by CFI assay; assay type: functional, organism-based; summary of the method: as §2
dengue virus type 3 = test: Antiviral activity against Dengue virus 3 MY22366 infected in human A549 cells by CFI assay; assay type: functional, organism-based; summary of the method: as §2
[9] = Tmax in CD-1 mouse at 25 mg/kg, po by LC-MS-MS analysis; assay type: ADME, organism-based; set-up: dose 25 mg/kg, route oral; details: in vivo
Summary of the method: (§6)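 Female CD-1 mice dosed orally at 25 mg/kg, formulated at 2.5 mg/ml in 0.1 N HCl (1.5 equimolar), pH 3.5 with NaOH, topped off with 100 mM citrate pH 3.5. Blood taken from three animals per time point, 0.08–24 h. Plasma acetonitrile-methanol-acetic acid extract analysed by LC-MS-MS (LLOQ 9.2 ng/ml). Mean profile fitted noncompartmentally; F from dose-corrected p.o./i.v. AUC.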

Mus musculus = test: AUC (0 to infinity) in CD-1 mouse at 25 mg/kg, po by LC-MS-MS analysis; assay type: ADME, organism-based, Plasma; set-up: time infinity, dose 25 mg/kg, route oral; details: in vivo; summary of the method: as §6
dengue virus type 1 = test: Antiviral activity against Dengue virus 1 MY10245 infected in human A549 cells by CFI assay; assay type: functional, organism-based; summary of the method: as §2
[10] = Half life in Wistar rat at 5.9 mg/kg, iv by LC-MS-MS analysis; assay type: ADME, organism-based; set-up: dose 5.9 mg/kg, route intravenous; details: in vivo; summary of the method: as §4
[11] = Oral bioavailability in CD-1 mouse at 25 mg/kg by LC-MS-MS analysis; assay type: ADME, organism-based; details: in vivo; summary of the method: as §6
dengue virus type 2 [12] = test: Antiviral activity against Dengue virus 2 NGC infected in human A549 cells after 2 days by CFI assay in presence of 40 mg/ml human serum albumin and 2 mg/ml alpha-1-acid glycoprotein; assay type: functional, organism-based; details: A549, 48 h; summary of the method: as §1
[13] = Clearance in CD-1 mouse at 5 mg/kg, iv by LC-MS-MS analysis; assay type: ADME, organism-based; set-up: dose 5 mg/kg, route intravenous; details: in vivo; summary of the method: as §5
A549 [14] = test: Cytotoxicity against human A549 cells at >= 25 uM after 48 hrs by MTT assay; assay type: cell-based; details: a549, 48 h
[15] = Cmax in Wistar rat at 24.8 mg/kg, po by LC-MS-MS analysis; assay type: ADME, organism-based; set-up: dose 24.8 mg/kg, route oral; details: in vivo; summary of the method: as §3
[16] = Volume of distribution at steady state Wistar rat at 5.9 mg/kg, iv by LC-MS-MS analysis; assay type: ADME, organism-based; set-up: dose 5.9 mg/kg, route intravenous; details: in vivo, read-out: Vdss; summary of the method: as §4
[17] = Tmax in Wistar rat at 24.8 mg/kg, po by LC-MS-MS analysis; assay type: ADME, organism-based; set-up: dose 24.8 mg/kg, route oral; details: in vivo; summary of the method: as §3
[18] = Half life in CD-1 mouse at 5 mg/kg, iv by LC-MS-MS analysis; assay type: ADME, organism-based; set-up: dose 5 mg/kg, route intravenous; details: in vivo; summary of the method: as §5
[19] = Cmax in CD-1 mouse at 25 mg/kg, po by LC-MS-MS analysis; assay type: ADME, organism-based; set-up: dose 25 mg/kg, route oral; details: in vivo; summary of the method: as §6
dengue virus type 2 [20] = test: Antiviral activity against Dengue virus 2 NGC infected in human PBMC cells by plaque assay; assay type: functional, organism-based
A549 [21] = test: Cytotoxicity against human A549 cells up to 25 uM after 48 hrs by MTT assay; assay type: functional, cell-based

## C#C[C@@]1(O)[C@H](O)[C@@H](CO)O[C@H]1n1cc(C(N)=O)c2c(N)ncnc21
Dengue virus type 2 [1]
  EC50: 2.52 µM
Dengue virus type 2 [2]
  EC50: 2.61 µM
[3]
  bioavailability: 2%
A549 [4]
  Activity: Not toxic
Dengue virus type 2 [5]
  EC50: 4.76 µM
[6]
  clearance: 8.98 mL/min/kg
Dengue virus type 4
  EC50: 6.99 µM
[7]
  Vd: 0.26 L/kg
Rattus norvegicus
  AUC: 3.15 µM·h
Dengue virus type 2 [8]
  EC50: 1.62 µM
Dengue virus type 3
  EC50: 1.94 µM
[9]
  Tmax: 1 h
Mus musculus
  AUC: 0.42 µM·h
Dengue virus type 1
  EC50: 2.27 µM
[10]
  half-life: 8.33 h
[11]
  bioavailability: 1%
Dengue virus type 2 [12]
  EC50: 4.64 µM
[13]
  clearance: 21.9 mL/min/kg
A549 [14]
  Activity: Non-toxic
[15]
  Cmax: 270 nM
[16]
  Vd: 2.71 L/kg
[17]
  Tmax: 0.17 h
[18]
  half-life: 1.31 h
[19]
  Cmax: 270 nM
Dengue virus type 2 [20]
  EC50: 5 µM
A549 [21]
  Activity: Not toxic
